Experiments:
Cholinesterase = Cholinesterase (Homo sapiens, UniProt P06276); assay: Inhibition constant against human Butyrylcholinesterase (hBuChE) using butyrylthiocholine (BuTCh) as substrate
Liver carboxylesterase 1 [1] = target: T1, Liver carboxylesterase 1 (Oryctolagus cuniculus, UniProt P12337); assay: Inhibition constant against rabbit liver carboxylesterase (rCE) using nitrophenyl acetate (o-NPA) as substrate
T1 sequence (P12337 whole entry): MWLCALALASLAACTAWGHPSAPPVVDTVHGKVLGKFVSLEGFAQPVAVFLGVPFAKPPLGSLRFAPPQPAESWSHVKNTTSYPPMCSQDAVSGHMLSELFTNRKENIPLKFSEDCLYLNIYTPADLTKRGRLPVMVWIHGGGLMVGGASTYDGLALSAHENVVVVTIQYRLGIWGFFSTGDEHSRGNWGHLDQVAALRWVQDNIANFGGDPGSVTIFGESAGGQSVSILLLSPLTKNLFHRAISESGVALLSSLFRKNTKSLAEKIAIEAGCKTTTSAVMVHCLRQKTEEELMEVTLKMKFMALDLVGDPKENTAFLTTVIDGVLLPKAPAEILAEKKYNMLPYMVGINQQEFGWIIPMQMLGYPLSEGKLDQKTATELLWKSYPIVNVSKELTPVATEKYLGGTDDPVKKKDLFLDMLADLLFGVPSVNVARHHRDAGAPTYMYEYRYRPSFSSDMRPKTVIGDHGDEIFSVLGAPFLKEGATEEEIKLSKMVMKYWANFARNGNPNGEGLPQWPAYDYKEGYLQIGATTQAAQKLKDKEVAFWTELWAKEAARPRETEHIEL
How it was run: (§1)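 Pure rCE prepared per earlier work. Spectrophotometric multiwell assay with 3mM o-NPA. Inhibitor and substrate were dispensed first, then enzyme was added. A420 was read every 15 s for 5 min and compared with no-inhibitor wells. Inhibitor range started at 1 pM. Duplicates, with 50 µM BNPP and DMSO/no-enzyme controls. Ki came from a partially competitive inhibition equation fit.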

Acetylcholinesterase = Acetylcholinesterase (Homo sapiens, UniProt P22303); assay: Inhibition constant against human Acetylcholinesterase (hAcChE) using acetylthiocholine (AcTCh) as substrate
Liver carboxylesterase 1 [2] = target: T2, Liver carboxylesterase 1 (Homo sapiens, UniProt P23141); assay: Inhibition constant against human liver carboxylesterase 1 (hCE1) using nitrophenyl acetate (o-NPA) as substrate
T2 sequence (P23141 whole entry): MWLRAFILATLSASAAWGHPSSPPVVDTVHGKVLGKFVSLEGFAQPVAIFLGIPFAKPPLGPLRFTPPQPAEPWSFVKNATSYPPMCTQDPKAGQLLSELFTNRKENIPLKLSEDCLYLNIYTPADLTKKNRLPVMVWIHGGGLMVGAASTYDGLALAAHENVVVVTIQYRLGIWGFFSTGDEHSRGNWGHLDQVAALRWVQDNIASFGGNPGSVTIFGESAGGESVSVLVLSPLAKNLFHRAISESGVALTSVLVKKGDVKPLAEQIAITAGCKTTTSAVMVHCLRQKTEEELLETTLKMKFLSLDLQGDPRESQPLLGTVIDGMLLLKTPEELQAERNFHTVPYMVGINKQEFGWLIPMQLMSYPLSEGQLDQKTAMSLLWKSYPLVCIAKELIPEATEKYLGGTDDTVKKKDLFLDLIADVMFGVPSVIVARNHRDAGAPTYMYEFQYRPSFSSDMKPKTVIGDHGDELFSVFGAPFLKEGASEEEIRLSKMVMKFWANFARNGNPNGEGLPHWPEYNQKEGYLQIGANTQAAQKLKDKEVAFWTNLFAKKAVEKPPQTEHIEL

Cocaine esterase = target: T3, Cocaine esterase (Homo sapiens, UniProt O00748); assay: Inhibition constant against human intestinal carboxylesterase 2 (hiCE) using nitrophenyl acetate (o-NPA) as substrate
T3 sequence (O00748 whole entry): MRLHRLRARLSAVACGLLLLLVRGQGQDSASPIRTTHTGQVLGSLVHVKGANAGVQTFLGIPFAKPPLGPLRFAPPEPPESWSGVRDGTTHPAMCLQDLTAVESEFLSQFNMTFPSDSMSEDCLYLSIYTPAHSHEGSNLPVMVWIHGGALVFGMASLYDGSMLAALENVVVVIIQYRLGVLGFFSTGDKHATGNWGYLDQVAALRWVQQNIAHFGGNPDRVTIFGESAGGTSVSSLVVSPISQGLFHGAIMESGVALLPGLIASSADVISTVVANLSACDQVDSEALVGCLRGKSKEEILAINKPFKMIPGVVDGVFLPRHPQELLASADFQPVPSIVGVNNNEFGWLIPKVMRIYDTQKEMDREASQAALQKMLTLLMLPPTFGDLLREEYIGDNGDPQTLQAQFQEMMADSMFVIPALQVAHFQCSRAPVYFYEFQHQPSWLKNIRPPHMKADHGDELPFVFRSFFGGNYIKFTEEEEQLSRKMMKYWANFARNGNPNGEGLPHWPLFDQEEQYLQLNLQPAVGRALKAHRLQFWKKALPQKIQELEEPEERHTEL

Liver carboxylesterase 1 [3] = target: T2, Liver carboxylesterase 1; assay: Inhibition constant against human liver carboxylesterase 1 using o-NPA (nitrophenyl acetate)
How it was run: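 Purified hCE1 was assayed in multiwell plates with 3 mM o-nitrophenyl acetate, with enzyme added last. Absorbance change at 420 nm was read every 15 s for 5 min and compared with no-inhibitor wells. Inhibitor concentrations started at 1 pM, and assays were run in duplicate with 50 µM BNPP and DMSO/no-enzyme controls. Ki came from fitting to a partially competitive inhibition equation.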

Liver carboxylesterase 1 [4] = target: T1, Liver carboxylesterase 1; assay: Inhibition constant against rabbit liver carboxylesterase using CPT-11
How it was run: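 Purified rabbit CE was used with CPT-11 as the substrate. CPT-11 and SN-38 were quantified by HPLC with fluorescence detection.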

Liver carboxylesterase 1 [5] = target: T2, Liver carboxylesterase 1; assay: Inhibition constant against human liver carboxylesterase 1 using 4-MUA (4-methylumbelliferone acetate)
How it was run: (§2)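 Pure enzyme (hCE1 or rabbit CE) was incubated with 0.75 mM 4-methylumbelliferone acetate in 50 mM Hepes, pH 7.4. Inhibitor dilution series were run, and Ki was obtained by fitting fractional inhibition to a partially competitive inhibition equation.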

Liver carboxylesterase 1 [6] = target: T1, Liver carboxylesterase 1; assay: Inhibition constant against rabbit liver carboxylesterase using 4-MUA (4-methylumbelliferone acetate)
How it was run: as §2, with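 “7.4. 4-Methylumbelliferone release was read fluorimetrically (excitation 365 nm, emission 460 nm) over 1 min, where the rate was linear.” for “7.4.”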

Liver carboxylesterase 1 [7] = target: T1, Liver carboxylesterase 1; assay: Inhibition constant against rabbit liver carboxylesterase using o-NPA (nitrophenyl acetate); how it was run: as §1

Chain of Acetylcholinesterase (P22303 whole entry): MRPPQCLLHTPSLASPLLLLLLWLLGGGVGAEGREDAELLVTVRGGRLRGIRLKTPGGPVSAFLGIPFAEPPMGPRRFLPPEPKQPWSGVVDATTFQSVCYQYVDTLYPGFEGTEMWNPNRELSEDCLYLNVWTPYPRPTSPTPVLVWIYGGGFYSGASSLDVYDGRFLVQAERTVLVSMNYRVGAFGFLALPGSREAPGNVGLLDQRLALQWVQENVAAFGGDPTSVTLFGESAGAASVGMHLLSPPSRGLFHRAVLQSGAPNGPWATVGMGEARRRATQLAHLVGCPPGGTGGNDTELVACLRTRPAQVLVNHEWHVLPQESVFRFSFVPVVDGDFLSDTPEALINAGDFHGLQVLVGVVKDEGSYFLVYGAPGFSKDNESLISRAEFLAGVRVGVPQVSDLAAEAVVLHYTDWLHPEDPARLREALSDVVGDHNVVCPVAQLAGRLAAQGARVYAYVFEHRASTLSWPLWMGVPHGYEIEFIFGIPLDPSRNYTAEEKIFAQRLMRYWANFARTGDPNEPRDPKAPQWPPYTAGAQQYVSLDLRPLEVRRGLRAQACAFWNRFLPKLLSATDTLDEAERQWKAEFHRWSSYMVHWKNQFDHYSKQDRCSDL
Chain of Cholinesterase (P06276 whole entry): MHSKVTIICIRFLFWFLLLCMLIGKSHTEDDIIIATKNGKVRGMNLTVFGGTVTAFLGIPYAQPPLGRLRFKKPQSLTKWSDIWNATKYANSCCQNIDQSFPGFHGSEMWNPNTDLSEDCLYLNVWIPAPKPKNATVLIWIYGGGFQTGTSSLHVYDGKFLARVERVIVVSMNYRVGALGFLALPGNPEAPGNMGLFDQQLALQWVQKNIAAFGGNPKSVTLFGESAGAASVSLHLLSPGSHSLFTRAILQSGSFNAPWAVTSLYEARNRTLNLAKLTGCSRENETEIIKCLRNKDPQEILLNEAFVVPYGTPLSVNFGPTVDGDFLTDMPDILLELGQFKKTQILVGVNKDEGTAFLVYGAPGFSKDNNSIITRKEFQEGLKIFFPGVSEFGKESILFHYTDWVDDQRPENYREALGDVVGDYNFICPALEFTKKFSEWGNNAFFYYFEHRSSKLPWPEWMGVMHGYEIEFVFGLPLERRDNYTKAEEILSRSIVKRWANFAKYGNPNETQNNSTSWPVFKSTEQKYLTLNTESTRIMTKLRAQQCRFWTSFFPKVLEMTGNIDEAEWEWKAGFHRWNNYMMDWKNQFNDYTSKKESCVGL

SMILES	Ki (Cholinesterase) [µM]	Ki (Liver carboxylesterase 1 [1]) [µM]	Ki (Acetylcholinesterase) [µM]	Ki (Liver carboxylesterase 1 [2]) [µM]	Ki (Cocaine esterase) [µM]	Ki (Liver carboxylesterase 1 [3]) [µM]	Ki (Liver carboxylesterase 1 [4]) [µM]	Ki (Liver carboxylesterase 1 [5]) [nM]	Ki (Liver carboxylesterase 1 [6]) [µM]	Ki (Liver carboxylesterase 1 [7]) [µM]
CC1CCCC(=O)C1=O (stereo not drawn)	> 100	> 100	> 100	> 100	> 100	–	–	–	–	–
O=C1CCCCC1=O	> 100	> 100	> 100	> 100	> 100	–	–	–	–	–
CC(=O)C(C)=O [BUTANEDIONE]	> 100	> 100	> 100	> 100	> 100	–	–	–	–	–
CCCCC(=O)C(C)=O	> 100	> 100	> 100	16.9	> 100	–	–	–	–	–
[O-][S+](Cc1ccccc1)Cc1ccccc1	> 100	> 100	> 100	> 100	> 100	–	–	–	–	–
COC(OC)(C(=O)c1ccccc1)c1ccccc1	> 100	> 100	> 100	15.3	> 100	–	–	–	–	–
O=C(C(=O)c1ccc(Cl)cc1)c1ccccc1	–	0.0239	–	–	–	0.0474	0.0525	5.4	0.0017	–
CC(=O)C(=O)c1ccccc1	> 100	4.93	> 100	5.27	–	–	–	–	–	–
Cc1ccc(C(=O)C(=O)c2ccccc2)cc1C	–	0.108	–	–	–	0.0991	0.24	18.8	0.0044	–
CC1CC(C)(C)CC(=O)C1=O (stereo not drawn)	> 100	> 100	> 100	> 100	> 100	–	–	–	–	–
O=C1CCCC(=O)C1	> 100	> 100	> 100	> 100	> 100	–	–	–	–	–
CCC(=O)C(C)=O [2,3-PENTANEDIONE]	> 100	> 100	> 100	> 100	> 100	–	–	–	–	–
OC(c1ccccc1)C(O)c1ccccc1 (stereo not drawn)	> 100	> 100	> 100	> 100	> 100	–	–	–	–	–
CC(=O)CC(C)=O	> 100	> 100	> 100	> 100	> 100	–	–	–	–	–
CN(C)c1ccc(C(O)C(=O)c2ccccc2)cc1 (stereo not drawn)	> 100	> 100	> 100	> 100	> 100	–	–	–	–	–
O=C1C=CC(=O)C=C1 [BENZOQUINONE]	2.05	> 100	0.955	> 100	> 100	–	–	–	–	–
O=C1C(=O)C(Cl)=C(Cl)C(Cl)=C1Cl	3.2	1.03	1.67	5.44	0.875	–	–	–	–	–
O=C(c1ccccc1)C(O)c1ccccc1 (stereo not drawn) [BENZOIN]	–	> 100	–	–	–	–	–	–	–	–
COc1ccc(C(=O)C(O)c2ccc(OC)cc2)cc1 (stereo not drawn)	> 100	13.9	> 100	> 100	> 100	–	–	–	–	–

SMILES	Ki (Cholinesterase) [µM]	Ki (Liver carboxylesterase 1 [1]) [µM]	Ki (Acetylcholinesterase) [µM]	Ki (Liver carboxylesterase 1 [2]) [µM]	Ki (Cocaine esterase) [µM]	Ki (Liver carboxylesterase 1 [3]) [µM]	Ki (Liver carboxylesterase 1 [4]) [µM]	Ki (Liver carboxylesterase 1 [5]) [nM]	Ki (Liver carboxylesterase 1 [6]) [µM]	Ki (Liver carboxylesterase 1 [7]) [µM]
O=C(C(=O)c1ccc(Cl)cc1)c1ccc(Cl)cc1	–	0.0095	–	0.182	–	0.182	0.043	1.6	0.0013	0.0095
CC1NC(=O)C(=O)OC1C (stereo not drawn)	> 100	> 100	> 100	> 100	> 100	–	–	–	–	–
CN(C)c1ccc(C(=O)C(=O)c2ccc(N(C)C)cc2)cc1	–	2.15	–	–	–	–	–	–	–	–
O=C(O)c1ccc(C(=O)c2ccccc2)cc1	> 100	> 100	> 100	> 100	> 100	–	–	–	–	–
CC(C)(C)C1=CC(=O)C(=O)C(C(C)(C)C)=C1	> 100	0.736	> 100	0.0886	1.35	–	–	–	–	–
O=S(=O)(Cc1ccccc1)Cc1ccccc1	> 100	> 100	> 100	> 100	> 100	–	–	–	–	–
Oc1nc2cc(Cl)c(Cl)cc2nc1O [2,3-DIHYDROXY-6,7-DICHLOROQUINOXALINE]	> 100	> 100	> 100	> 100	> 100	–	–	–	–	–
O=C(CC(=O)c1ccccc1)c1ccccc1 [DIBENZOYLMETHANE]	> 100	3.95	> 100	26	> 100	–	–	–	–	–
O=C(C(=O)c1ccc(Br)cc1)c1ccc(Br)cc1	–	0.0041	–	–	–	–	0.025	0.029	0.00017	–
O=S(=O)(Cc1ccccc1)c1ccccc1 [BENZYLSULFONYLBENZENE]	> 100	> 100	> 100	> 100	> 100	–	–	–	–	–
CC1C(=O)CCCC1=O	> 100	> 100	> 100	> 100	> 100	–	–	–	–	–
Cc1ccc(C(=O)C(=O)c2ccccc2)cc1[N+](=O)[O-]	–	0.0119	–	–	–	0.295	0.0241	7.5	0.004	–
O=C(c1ccccc1)c1ccccc1 [BENZOPHENONE]	> 100	> 100	–	> 100	> 100	–	–	–	–	–
CC(=O)CCC(=O)c1ccccc1	> 100	> 100	> 100	> 100	> 100	–	–	–	–	–
CC1CCC(=O)C1=O (stereo not drawn)	> 100	15.7	> 100	> 100	> 100	–	–	–	–	–
O=C(C(=O)c1ccc(C(=O)C(=O)c2ccccc2)cc1)c1ccccc1	–	0.0061	–	–	–	–	0.0141	–	0.0021	–
O=C1C(Cl)=C(Cl)C(=O)C(Cl)=C1Cl [CHLORANIL]	0.268	0.0548	0.163	0.0839	–	–	–	–	–	–
CC1C(=O)CCC1=O	> 100	> 100	> 100	> 100	> 100	–	–	–	–	–

Source: ChEMBL document CHEMBL1143603, “Identification and characterization of novel benzil (diphenylethane-1,2-dione) analogues as inhibitors of mammalian carboxylesterases” (J Med Chem, 2005)
